{"source": "ChEMBL document CHEMBL4673340", "about": "(J Med Chem, 2020)", "key": {"[1]": {"assay": "Cmax in Sprague-Dawley rat at 5 mg/kg, po by LC-MS/MS analysis", "conditions": "in vivo"}, "[2]": {"assay": "Oral bioavailability in Sprague-Dawley rat at 5 mg/kg by LC-MS/MS analysis", "assay_type": "ADME, organism-based", "conditions": "in vivo", "procedure,_shortened": "(§1)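 Pharmacokinetics in Sprague-Dawley rats, three per group. iv 2 mg/kg in 38% DMA in water; po 5 mg/kg. Plasma was protein-precipitated, diluted with water and analysed by LC-MS/MS using an acetonitrile/0.1% formic acid gradient. Values are means of three rats.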"}, "[3]": {"tested_on": "HCC1395", "assay": "Antiproliferation activity against human HCC1395 cells expressing BRCA1 mutant incubated for 7 days by CellTiter-Glo luminescent cell viability assay", "assay_type": "functional, cell-based", "conditions": "HCC1395, 168 h", "procedure,_shortened": "(§2)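 Seeding density is set per line for log growth over 7 days. Cells attach 16 h, then are treated in duplicate with a 10-point dilution series for 7 days. CellTiter-Glo luminescence (ATP) is read, and viability is expressed relative to mock-treated control. EC50 is the mean of three independent experiments run in triplicate.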"}, "[4]": {"assay": "Antiproliferation activity against human UWB1289 cells expressing BRCA1 mutant incubated for 7 days by CellTiter-Glo luminescent cell viability assay", "assay_type": "functional, cell-based", "conditions": "UWB1289, 168 h", "procedure,_shortened": "as §2"}, "[5]": {"assay": "Apparent permeability from apical to basolateral side in human Caco-2 cells", "assay_type": "ADME, cell-based"}, "[6]": {"assay": "Clearance in Sprague-Dawley rat at 2 mg/kg, iv by LC-MS/MS analysis", "assay_type": "ADME, organism-based", "conditions": "in vivo", "procedure,_shortened": "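Sprague-Dawley rats (n=3) get 2 mg/kg iv formulated in 38% DMA in water. Plasma is protein-precipitated and quantified by LC–MS/MS (C18, acetonitrile/0.1% formic acid gradient). Parameters are means of the three rats.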"}, "[7]": {"biological_target": "Cytochrome P450 1A2 (Homo sapiens, UniProt P05177)", "sequence (P05177 whole entry)": "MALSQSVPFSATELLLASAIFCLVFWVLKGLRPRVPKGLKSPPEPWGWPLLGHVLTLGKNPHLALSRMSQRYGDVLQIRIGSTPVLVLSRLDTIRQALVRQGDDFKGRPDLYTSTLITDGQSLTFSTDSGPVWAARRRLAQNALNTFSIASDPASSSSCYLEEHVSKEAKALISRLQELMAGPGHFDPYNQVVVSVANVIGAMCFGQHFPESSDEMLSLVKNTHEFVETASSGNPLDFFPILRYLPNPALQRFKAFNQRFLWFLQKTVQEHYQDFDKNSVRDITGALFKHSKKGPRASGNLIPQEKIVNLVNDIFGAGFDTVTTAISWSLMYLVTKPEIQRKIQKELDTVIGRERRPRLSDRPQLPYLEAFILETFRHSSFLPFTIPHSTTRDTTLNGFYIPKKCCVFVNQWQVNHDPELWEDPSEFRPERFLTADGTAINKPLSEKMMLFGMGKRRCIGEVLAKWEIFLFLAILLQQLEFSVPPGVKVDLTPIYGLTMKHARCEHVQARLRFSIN", "assay": "Inhibition of CYP1A2 (unknown origin)", "assay_type": "ADME"}, "[8]": {"biological_target": "Cytochrome P450 2C9 (Homo sapiens, UniProt P11712)", "sequence (P11712 whole entry)": "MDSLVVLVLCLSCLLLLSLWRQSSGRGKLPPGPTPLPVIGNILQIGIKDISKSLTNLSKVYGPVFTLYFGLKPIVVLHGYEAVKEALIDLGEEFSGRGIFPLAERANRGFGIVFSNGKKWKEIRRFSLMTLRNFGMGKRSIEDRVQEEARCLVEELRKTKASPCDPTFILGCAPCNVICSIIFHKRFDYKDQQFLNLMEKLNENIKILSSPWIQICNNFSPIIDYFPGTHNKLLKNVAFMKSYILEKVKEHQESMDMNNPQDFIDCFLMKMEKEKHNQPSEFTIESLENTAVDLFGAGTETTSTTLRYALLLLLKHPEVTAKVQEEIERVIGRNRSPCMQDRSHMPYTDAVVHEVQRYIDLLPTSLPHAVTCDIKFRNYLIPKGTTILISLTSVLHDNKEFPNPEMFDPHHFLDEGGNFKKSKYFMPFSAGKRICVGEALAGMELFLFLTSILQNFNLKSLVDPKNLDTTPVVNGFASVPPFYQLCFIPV", "assay": "Inhibition of CYP2C9 (unknown origin)", "assay_type": "ADME"}, "[9]": {"assay": "Drug level in C57BL/6 mouse plasma at 10 mg/kg, po after 2 hrs", "assay_type": "ADME, organism-based", "procedure,_shortened": "(§3)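 C57BL/6 mice (n=3) dosed orally at 10 mg/kg in 0.5% MC. Plasma and brain are sampled at 1, 2 and 4 h. Brain is homogenized in 3 volumes of saline, then acetonitrile protein precipitation; plasma is likewise precipitated. Both are analysed by LC–MS/MS and reported as means.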"}, "[10]": {"tested_on": "MDA-MB-231", "assay": "Antiproliferation activity against human MDA-MB-231 cells incubated for 7 days by CellTiter-Glo luminescent cell viability assay", "assay_type": "functional, cell-based", "conditions": "MDA-MB-231, 168 h", "procedure,_shortened": "as §2"}, "[11]": {"assay": "Oral bioavailability in Beagle dog at 2 mg/kg by LC-MS/MS analysis", "assay_type": "ADME, organism-based, Canis lupus familiaris", "conditions": "in vivo", "procedure,_shortened": "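Beagle dogs, three per group. iv 1 mg/kg in 25% DMA in water; oral 2 mg/kg. Values are means of three dogs.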"}, "[12]": {"tested_on": "MDA-MB-436", "assay": "Antiproliferation activity against human MDA-MB-436 cells expressing BRCA1 mutant incubated for 7 days by CellTiter-Glo luminescent cell viability assay", "assay_type": "functional, cell-based", "conditions": "MDA-MB-436, 168 h", "procedure,_shortened": "as §2"}, "[13]": {"assay": "Half life in ICR mouse at 10 mg/kg, po by LC-MS/MS analysis", "assay_type": "ADME, organism-based", "conditions": "in vivo", "procedure,_shortened": "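Male/female unspecified ICR mice, n=3 per route. Intravenous 1 mg/kg in 5% DMA in water; oral 10 mg/kg in 0.5% MC. Plasma is processed by protein precipitation and analysed by LC–MS/MS using an acetonitrile/0.1% formic acid gradient. Values are means of the three animals.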"}, "[14]": {"tested_on": "NCI-H209", "assay": "Antitumor activity against human NCI-H209 cells xenografted in BALB/c nude mouse assessed as inhibition of tumor growth at […], po BID for 28 days", "conditions": "time 28.0 day"}, "[15]": {"assay": "Ratio of drug level in brain to plasma of C57BL/6 mouse brain at 10 mg/kg, po after 4 hrs", "assay_type": "ADME, organism-based", "procedure,_shortened": "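C57BL/6 mice were given 10 mg/kg po in 0.5% MC and sampled at 1, 2 and 4 h. Brain was homogenized in 3 volumes of saline, and brain and plasma were protein-precipitated with acetonitrile, then measured by LC-MS/MS. Brain (ng/g) was expressed as a percentage of plasma (ng/mL). Values are means of three mice.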"}, "[16]": {"assay": "Clearance in Beagle dog at 1 mg/kg, iv by LC-MS/MS analysis", "assay_type": "ADME, organism-based, Canis lupus familiaris", "conditions": "in vivo", "procedure,_shortened": "(§4)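 Three Beagle dogs; iv dose 1 mg/kg in 25% DMA in water; oral dose 2 mg/kg in 0.5% CMC-Na. Plasma drug concentrations are measured by LC–MS/MS. Values are the mean of three dogs.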"}, "[17]": {"assay": "Drug level in C57BL/6 mouse brain at 10 mg/kg, po after 1 hrs", "assay_type": "ADME, organism-based", "conditions": "read-out: Drug uptake", "procedure,_shortened": "as §3"}, "[18]": {"assay": "Volume of distribution at steady state in ICR mouse at 1 mg/kg, iv by LC-MS/MS analysis", "assay_type": "ADME, organism-based", "conditions": "in vivo, read-out: Vdss", "procedure,_shortened": "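Three ICR mice per arm. iv dose 1 mg/kg in 5% DMA in water; oral dose 10 mg/kg in 0.5% MC. Plasma was processed by protein precipitation, diluted with water and quantified by LC-MS/MS (C18 column, acetonitrile/0.1% formic acid gradient). Values are means of three animals.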"}, "[19]": {"assay": "AUC (0 to infinity) in Beagle dog at 2 mg/kg, po by LC-MS/MS analysis", "assay_type": "ADME, organism-based, Canis lupus familiaris", "parameters": "route oral, time infinity, dose 2 mg/kg", "conditions": "in vivo", "procedure,_shortened": "as §4"}, "[20]": {"assay": "Toxicity in BALB/c nude mouse xenografted with human NCI-H209 cells assessed as drug tolerability at […], po BID for 28 days and co-treated with 50 mg/kg, po QD TMZ for 5 consecutive days at start of study and again 14 days later relative to TMZ alone", "assay_type": "organism-based", "conditions": "in vivo, dose 0.75 mg/kg, time 28 day"}, "[21]": {"assay": "Inhibition of PARylation in PBMC in patient with ovarian cancer at >= 10 mg BID during phase I study", "assay_type": "functional, Homo sapiens", "conditions": "dose mg >=10"}, "[22]": {"assay": "Drug level in C57BL/6 mouse brain at 10 mg/kg, po after 2 hrs", "assay_type": "ADME, organism-based", "conditions": "read-out: Drug uptake", "procedure,_shortened": "as §3"}, "[23]": {"assay": "Volume of distribution at steady state in Sprague-Dawley rat at 2 mg/kg, iv by LC-MS/MS analysis", "assay_type": "ADME, organism-based", "conditions": "in vivo, read-out: Vdss", "procedure,_shortened": "as §1"}, "[24]": {"biological_target": "Protein mono-ADP-ribosyltransferase PARP6 (Homo sapiens, UniProt Q2NL67)", "sequence (Q2NL67 whole entry, canonical isoform)": "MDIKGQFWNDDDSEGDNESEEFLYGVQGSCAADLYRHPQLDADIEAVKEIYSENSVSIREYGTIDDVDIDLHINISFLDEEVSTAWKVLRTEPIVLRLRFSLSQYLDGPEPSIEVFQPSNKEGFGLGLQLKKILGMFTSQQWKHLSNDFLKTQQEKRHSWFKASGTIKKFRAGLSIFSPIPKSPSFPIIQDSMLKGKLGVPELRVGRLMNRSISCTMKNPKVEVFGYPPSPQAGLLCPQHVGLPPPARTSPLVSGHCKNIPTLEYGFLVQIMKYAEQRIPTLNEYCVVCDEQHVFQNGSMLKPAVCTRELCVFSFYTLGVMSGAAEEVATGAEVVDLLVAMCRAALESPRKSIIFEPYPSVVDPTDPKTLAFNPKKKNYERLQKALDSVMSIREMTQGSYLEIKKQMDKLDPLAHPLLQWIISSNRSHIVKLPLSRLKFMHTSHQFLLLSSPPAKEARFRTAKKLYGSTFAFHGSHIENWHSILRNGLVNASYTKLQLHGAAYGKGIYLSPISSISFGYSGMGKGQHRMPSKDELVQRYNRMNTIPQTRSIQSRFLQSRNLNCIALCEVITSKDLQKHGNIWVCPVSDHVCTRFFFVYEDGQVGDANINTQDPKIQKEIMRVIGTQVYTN", "assay": "Inhibition of PARP-6 (unknown origin) pre-incubated for 30 mins before addition of activated DNA and NAD by chemiluminescent assay", "procedure,_shortened": "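Chemiluminescent kit assay. Histone-coated wells were incubated for 30 min with the PARP isoform and increasing inhibitor concentrations. A substrate mix of NAD plus biotinylated NAD with activated DNA was then added. The biotinylated PARylation product was read with streptavidin-HRP and HRP substrate. IC50 was taken from residual enzyme activity across the concentration series.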"}, "[25]": {"biological_target": "Organic anion transporter 3 (Homo sapiens, UniProt Q8TCC7)", "sequence (Q8TCC7 whole entry)": "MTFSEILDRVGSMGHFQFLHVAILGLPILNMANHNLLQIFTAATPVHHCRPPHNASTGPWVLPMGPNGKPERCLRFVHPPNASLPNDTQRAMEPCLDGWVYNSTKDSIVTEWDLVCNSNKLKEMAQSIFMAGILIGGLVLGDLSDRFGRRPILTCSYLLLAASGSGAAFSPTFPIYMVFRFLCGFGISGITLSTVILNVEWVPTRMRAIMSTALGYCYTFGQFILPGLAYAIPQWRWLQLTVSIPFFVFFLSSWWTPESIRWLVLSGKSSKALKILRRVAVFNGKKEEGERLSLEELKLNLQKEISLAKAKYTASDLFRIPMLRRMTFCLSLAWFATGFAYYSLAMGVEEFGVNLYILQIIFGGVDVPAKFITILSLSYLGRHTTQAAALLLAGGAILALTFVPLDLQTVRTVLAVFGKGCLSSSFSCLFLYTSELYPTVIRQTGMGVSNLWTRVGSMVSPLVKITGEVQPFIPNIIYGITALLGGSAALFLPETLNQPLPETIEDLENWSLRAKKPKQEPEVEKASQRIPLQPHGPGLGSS", "assay": "Inhibition of OAT3 (unknown origin)"}, "[26]": {"biological_target": "Cytochrome P450 3A4 (Homo sapiens, UniProt P08684)", "sequence (P08684 whole entry)": "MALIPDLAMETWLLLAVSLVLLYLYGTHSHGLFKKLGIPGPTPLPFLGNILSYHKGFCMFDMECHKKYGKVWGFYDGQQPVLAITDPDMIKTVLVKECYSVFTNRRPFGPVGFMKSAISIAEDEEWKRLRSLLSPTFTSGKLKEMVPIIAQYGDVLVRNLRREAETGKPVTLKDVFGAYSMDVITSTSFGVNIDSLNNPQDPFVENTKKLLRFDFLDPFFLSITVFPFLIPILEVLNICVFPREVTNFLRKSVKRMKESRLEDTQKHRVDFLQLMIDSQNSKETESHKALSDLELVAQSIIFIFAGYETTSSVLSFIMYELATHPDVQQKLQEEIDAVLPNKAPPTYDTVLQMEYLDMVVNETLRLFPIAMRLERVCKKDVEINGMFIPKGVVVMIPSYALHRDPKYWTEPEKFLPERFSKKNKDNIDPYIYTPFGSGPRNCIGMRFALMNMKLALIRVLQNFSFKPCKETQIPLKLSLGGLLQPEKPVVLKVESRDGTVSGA", "assay": "Inhibition of CYP3A4 (unknown origin)", "assay_type": "ADME"}, "[27]": {"biological_target": "Solute carrier organic anion transporter family member 1B3 (Homo sapiens, UniProt Q9NPD5)", "sequence (Q9NPD5 whole entry)": "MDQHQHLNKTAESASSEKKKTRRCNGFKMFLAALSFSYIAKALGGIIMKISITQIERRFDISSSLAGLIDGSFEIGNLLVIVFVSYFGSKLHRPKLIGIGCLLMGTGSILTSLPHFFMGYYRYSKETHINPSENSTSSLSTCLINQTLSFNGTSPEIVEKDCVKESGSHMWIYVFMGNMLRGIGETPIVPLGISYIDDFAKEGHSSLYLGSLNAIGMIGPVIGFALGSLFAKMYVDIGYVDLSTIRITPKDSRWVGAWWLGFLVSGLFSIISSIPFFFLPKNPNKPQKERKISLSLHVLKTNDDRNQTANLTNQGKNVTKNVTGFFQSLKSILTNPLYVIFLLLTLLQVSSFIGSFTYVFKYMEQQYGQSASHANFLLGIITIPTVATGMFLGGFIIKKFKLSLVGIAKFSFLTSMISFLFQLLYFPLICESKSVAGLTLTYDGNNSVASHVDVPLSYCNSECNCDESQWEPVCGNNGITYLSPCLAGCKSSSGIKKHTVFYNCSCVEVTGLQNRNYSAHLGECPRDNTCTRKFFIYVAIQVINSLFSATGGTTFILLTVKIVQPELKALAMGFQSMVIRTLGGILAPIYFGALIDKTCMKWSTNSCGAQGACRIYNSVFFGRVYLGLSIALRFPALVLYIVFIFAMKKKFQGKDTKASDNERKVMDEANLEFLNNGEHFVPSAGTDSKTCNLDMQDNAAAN", "assay": "Inhibition of OATP1B3 (unknown origin)"}, "[28]": {"assay": "Clearance in mouse liver microsomes", "assay_type": "ADME, Microsome", "conditions": "read-out: CLH"}}, "note": "Activity calls are given as the source filed them. The calls are words filed in the database; no cut-off is given here.", "data": [{"smiles": "C[C@]12CCCN1CC1=NNC(=O)c3cc(F)cc4[nH]c2c1c34", "note": "[PAMIPARIB]", "values": [{"measurement": "Cmax", "setting": "[1]", "result": 861, "unit": "ng/mL"}, {"measurement": "bioavailability", "setting": "[2]", "result": 93.7, "unit": "%"}, {"measurement": "EC50", "setting": "[3]", "result": 0.0425, "unit": "µM"}, {"measurement": "EC50", "setting": "[4]", "result": 0.0538, "unit": "µM"}, {"measurement": "Papp A→B", "setting": "[5]", "result": 30.3, "unit": "×10⁻⁶ cm/s"}, {"measurement": "clearance", "setting": "[6]", "result": 22.7, "unit": "mL/min/kg"}, {"measurement": "IC50", "setting": "[7]", "result": "> 10", "unit": "µM"}, {"measurement": "IC50", "setting": "[8]", "result": "> 10", "unit": "µM"}, {"measurement": "concentration at 2 h", "setting": "[9]", "result": 1330, "unit": "ng/mL"}, {"measurement": "EC50", "setting": "[10]", "result": "> 10", "unit": "µM"}, {"measurement": "bioavailability", "setting": "[11]", "result": 72.6, "unit": "%"}, {"measurement": "EC50", "setting": "[12]", "result": 0.0106, "unit": "µM"}, {"measurement": "half-life", "setting": "[13]", "result": 3.16, "unit": "h"}, {"measurement": "TGI", "setting": "[14]", "result": "inactive"}, {"measurement": "BPR", "setting": "[15]", "result": 19.1, "unit": "%"}, {"measurement": "CL", "setting": "[16]", "result": 15.2, "unit": "mL/min/kg"}, {"measurement": "concentration at 1 h", "setting": "[17]", "result": 613, "unit": "ng/g"}, {"measurement": "Vd", "setting": "[18]", "result": 5.65, "unit": "L/kg"}, {"measurement": "AUC(0-inf)", "setting": "[19]", "result": 1600, "unit": "ng·h/mL"}, {"measurement": "Activity", "setting": "[20]", "result": "Non-Toxic"}, {"measurement": "inhibition (INH)", "setting": "[21]", "result": ">80", "unit": "%"}, {"measurement": "concentration at 2 h", "setting": "[22]", "result": 252, "unit": "ng/g"}, {"measurement": "Vd", "setting": "[23]", "result": 6.92, "unit": "L/kg"}, {"measurement": "IC50", "setting": "[24]", "result": "> 100", "unit": "µM"}, {"measurement": "IC50", "setting": "[25]", "result": 23.9, "unit": "µM"}, {"measurement": "IC50", "setting": "[26]", "result": "> 10", "unit": "µM"}, {"measurement": "IC50", "setting": "[27]", "result": 19.4, "unit": "µM"}, {"measurement": "CLint scaled", "setting": "[28]", "result": 12.9, "unit": "mL/min/kg"}]}]}
